Test results published in ChEMBL document CHEMBL4396889, “From Inhibition to Degradation: Targeting the Antiapoptotic Protein Myeloid Cell Leukemia 1 (MCL1)” (J Med Chem, 2019).
Activity calls are given as the source filed them. No cut-off for these calls is given here.

Tests used:
[1] = molecular target: T1, Induced myeloid leukemia cell differentiation protein Mcl-1 (Homo sapiens, UniProt Q07820); test: Induction of MCL1 short isoform degradation in CRBN-/- human OPM2 cells assessed as protein abundance at 50 nM after 48 hrs by immunoblot analysis relative to control; type: cell-based
T1 sequence (Q07820 whole entry, canonical isoform): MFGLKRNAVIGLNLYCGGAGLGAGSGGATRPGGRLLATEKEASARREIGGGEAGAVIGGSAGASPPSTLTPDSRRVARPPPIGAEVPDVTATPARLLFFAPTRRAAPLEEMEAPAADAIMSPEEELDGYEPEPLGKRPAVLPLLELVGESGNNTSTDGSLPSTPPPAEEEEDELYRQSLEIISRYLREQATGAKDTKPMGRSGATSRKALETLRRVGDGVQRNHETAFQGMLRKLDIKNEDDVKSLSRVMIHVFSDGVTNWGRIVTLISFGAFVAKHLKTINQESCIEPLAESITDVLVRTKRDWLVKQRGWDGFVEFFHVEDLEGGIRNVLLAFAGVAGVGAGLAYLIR
Outline: (§1)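 OPM2 multiple myeloma cells, wild type or CRBN-knockout, were treated for 48 h with degrader or DMSO vehicle. MCL1 long and short isoforms were detected by immunoblot and levels compared with DMSO controls.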

[2] = molecular target: T2, Protein cereblon/Induced myeloid leukemia cell differentiation protein Mcl-1 (Homo sapiens) (UniProt Q07820+Q96SW2); test: Protac activity at N-terminal His-tagged human MCL1 expressed in Escherichia coli/Cereblon in human OPM2 cell lysate assessed as ternary complex formation at 500 nM incubated for 4 hrs followed by cell lysate addition after overnight incubation by SDS-PAGE/immunoblot analysis
T2 sequence (Q07820 whole entry, looked up, canonical isoform): as the sequence (Q07820 whole entry, canonical isoform) above
T2 sequence (Q96SW2 whole entry, looked up, canonical isoform): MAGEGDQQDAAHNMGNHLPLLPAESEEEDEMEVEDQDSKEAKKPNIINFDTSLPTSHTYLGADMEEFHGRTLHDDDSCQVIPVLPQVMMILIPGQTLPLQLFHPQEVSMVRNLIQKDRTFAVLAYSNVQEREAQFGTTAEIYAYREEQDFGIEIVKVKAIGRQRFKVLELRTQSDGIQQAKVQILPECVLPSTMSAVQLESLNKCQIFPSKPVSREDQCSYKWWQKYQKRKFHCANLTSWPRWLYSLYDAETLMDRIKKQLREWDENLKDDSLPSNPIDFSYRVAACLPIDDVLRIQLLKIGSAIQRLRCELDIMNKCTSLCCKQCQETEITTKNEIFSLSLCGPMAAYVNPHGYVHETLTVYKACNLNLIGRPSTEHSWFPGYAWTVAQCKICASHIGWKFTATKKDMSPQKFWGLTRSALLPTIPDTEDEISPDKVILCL

[3] = molecular target: T1, Induced myeloid leukemia cell differentiation protein Mcl-1; test: Induction of MCL1 long isoform degradation in CRBN-/- human OPM2 cells assessed as protein abundance at 50 nM after 48 hrs by immunoblot analysis relative to control; type: cell-based; outline: as §1
[4] = molecular target: T2, Protein cereblon/Induced myeloid leukemia cell differentiation protein Mcl-1 (Homo sapiens); test: Protac activity at Cereblon/MCL1 short isoform in human MM1S cells assessed as MCL1 short isoform level at 300 nM pre-incubated for 72 hrs followed by cycloheximide addition and measured after 60 mins by immunoblot analysis (reference value: 98%); type: cell-based
Outline: (§2)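 OPM2 or MM1.S cells were treated for 72 h with compound or DMSO. Cycloheximide was added for the final 30, 60 or 120 min. MCL1 was read by immunoblot and compared with DMSO-treated cells as a normal-turnover reference.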

[5] = Half-life in human liver microsome pre-incubated for 10 mins followed by addition of NADPH regenerating system after 5 to 60 mins by LC/MS/MS analysis; type: ADME; conditions: liver microsomes
[6] = molecular target: T1, Induced myeloid leukemia cell differentiation protein Mcl-1; test: Induction of MCL1 short isoform degradation in CRBN-/- human OPM2 cells assessed as protein abundance at 300 nM pre-incubated for 72 hrs followed by cycloheximide addition and measured after 120 mins by immunoblot analysis (reference value: 16%); type: cell-based
Outline: (§3)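 Cycloheximide chase: cells were treated for 72 h with DMSO or degrader, with cycloheximide added for the final 30, 60 or 120 min. OPM2 and MM1.S cells were used, and wild-type OPM2 was compared with OPM2 CRBN-/- at 60 and 120 min. MCL1 was detected by immunoblot.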

[7] = molecular target: T2, Protein cereblon/Induced myeloid leukemia cell differentiation protein Mcl-1 (Homo sapiens); test: Protac activity at Cereblon/MCL1 in human OPM2 cells assessed as protein abundance at 1 uM after 48 hrs by immunoblot analysis relative to control; type: cell-based; outline: as §1
OPM-2 [8] = test: Induction of apoptosis in wild type human OPM2 cells assessed as cleaved caspase-3 at 250 nM after 24 hrs in presence of 1% FBS by immunoblot analysis (reference value: 92%); type: functional
[9] = molecular target: T2, Protein cereblon/Induced myeloid leukemia cell differentiation protein Mcl-1 (Homo sapiens); test: Protac activity at Cereblon/MCL1 long isoform in wild type human OPM2 cells at 500 nM after 48 hrs by immunoblot analysis relative to control; type: cell-based; outline: as §1
[10] = molecular target: T2, Protein cereblon/Induced myeloid leukemia cell differentiation protein Mcl-1 (Homo sapiens); test: Protac activity at Cereblon/MCL1 in human OPM2 cells assessed as protein abundance at 250 nM after 48 hrs by immunoblot analysis relative to control; type: cell-based; outline: as §1
[11] = molecular target: T2, Protein cereblon/Induced myeloid leukemia cell differentiation protein Mcl-1 (Homo sapiens); test: Protac activity at Cereblon/MCL1 long isoform in wild type human OPM2 cells assessed as MCL1 long isoform level at 300 nM pre-incubated for 72 hrs followed by cycloheximide addition and measured after 120 mins by immunoblot analysis (reference value: 53%); type: cell-based; outline: as §3
OPM-2 [12] = test: Induction of apoptosis in wild type human OPM2 cells assessed as cleaved caspase-3 at 50 nM after 24 hrs in presence of 1% FBS by immunoblot analysis (reference value: 95%); type: functional
[13] = molecular target: T2, Protein cereblon/Induced myeloid leukemia cell differentiation protein Mcl-1 (Homo sapiens); test: Protac activity at Cereblon/MCL1 long isoform in human OPM2 cells assessed as MCL1 long isoform level at 300 nM pre-incubated for 72 hrs followed by cycloheximide addition and measured after 120 mins by immunoblot analysis (reference value: 58%); type: cell-based; outline: as §3
[14] = molecular target: T1, Induced myeloid leukemia cell differentiation protein Mcl-1; test: Induction of MCL1 long isoform degradation in CRBN-/- human OPM2 cells assessed as protein abundance at 300 nM pre-incubated for 72 hrs followed by cycloheximide addition and measured after 60 mins by immunoblot analysis (reference value: 79%); type: cell-based; outline: as §3
[15] = molecular target: T2, Protein cereblon/Induced myeloid leukemia cell differentiation protein Mcl-1 (Homo sapiens); test: Protac activity at Cereblon/MCL1 long isoform in human OPM2 cells assessed as MCL1 long isoform abundance at 500 nM after 24 hrs by immunoblot analysis relative to control; type: cell-based
[16] = molecular target: T2, Protein cereblon/Induced myeloid leukemia cell differentiation protein Mcl-1 (Homo sapiens); test: Protac activity at Cereblon/MCL1 in human OPM2 cell lysate assessed as induction of MCL1 polyubiquitination incubated for 3 hrs by SDS-PAGE/immunoblot analysis; type: subcellular
Outline: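 In vitro ubiquitinylation reactions; the target (MCL1 or BRD4) was then immunoprecipitated and the immunoprecipitate immunoblotted for ubiquitin.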

[17] = molecular target: T1, Induced myeloid leukemia cell differentiation protein Mcl-1; test: Induction of MCL1 short isoform degradation in CRBN-/- human OPM2 cells assessed as protein abundance at 300 nM pre-incubated for 72 hrs followed by cycloheximide addition and measured after 60 mins by immunoblot analysis (reference value: 57%); type: cell-based; outline: as §3
[18] = molecular target: T2, Protein cereblon/Induced myeloid leukemia cell differentiation protein Mcl-1 (Homo sapiens); test: Protac activity at Cereblon/MCL1 short isoform in human OPM2 cells assessed as MCL1 short isoform level at 300 nM pre-incubated for 72 hrs followed by cycloheximide addition and measured after 120 mins by immunoblot analysis (reference value: 14%); type: cell-based; outline: as §2
[19] = molecular target: T2, Protein cereblon/Induced myeloid leukemia cell differentiation protein Mcl-1 (Homo sapiens); test: Protac activity at Cereblon/MCL1 short isoform in human OPM2 cells assessed as MCL1 short isoform abundance at 500 nM after 24 hrs by immunoblot analysis relative to control; type: cell-based
OPM-2 [20] = test: Induction of apoptosis in wild type human OPM2 cells assessed as cleaved caspase-3 at 500 nM after 24 hrs in presence of 1% FBS by immunoblot analysis (reference value: 80%); type: functional
[21] = molecular target: T2, Protein cereblon/Induced myeloid leukemia cell differentiation protein Mcl-1 (Homo sapiens); test: Protac activity at Cereblon/MCL1 short isoform in wild type human OPM2 cells assessed as MCL1 short isoform abundance at 250 nM after 48 hrs by immunoblot analysis relative to control; type: cell-based
Outline: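 OPM2 wild-type cells, run alongside the CRBN-/- line, were treated for 48 h with compound or DMSO. The MCL1 long and short isoforms were then measured by immunoblot against the DMSO control.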

[22] = molecular target: T2, Protein cereblon/Induced myeloid leukemia cell differentiation protein Mcl-1 (Homo sapiens); test: Protac activity at Cereblon/MCL1 long isoform in human OPM2 cells assessed as MCL1 long isoform abundance at 50 nM after 24 hrs by immunoblot analysis relative to control; type: cell-based
[23] = molecular target: T2, Protein cereblon/Induced myeloid leukemia cell differentiation protein Mcl-1 (Homo sapiens); test: Protac activity at Cereblon/MCL1 short isoform in human OPM2 cells assessed as MCL1 short isoform abundance at 250 nM after 24 hrs by immunoblot analysis relative to control; type: cell-based
[24] = molecular target: T2, Protein cereblon/Induced myeloid leukemia cell differentiation protein Mcl-1 (Homo sapiens); test: Protac activity at Cereblon/MCL1 long isoform in human OPM2 cells assessed as MCL1 long isoform abundance at 100 nM after 24 hrs by immunoblot analysis relative to control; type: cell-based
[25] = molecular target: T2, Protein cereblon/Induced myeloid leukemia cell differentiation protein Mcl-1 (Homo sapiens); test: Protac activity at Cereblon/MCL1 long isoform in human MM1S cells assessed as MCL1 long isoform level at 300 nM pre-incubated for 72 hrs followed by cycloheximide addition and measured after 60 mins by immunoblot analysis (reference value: 82%); type: cell-based; outline: as §3
[26] = molecular target: T1, Induced myeloid leukemia cell differentiation protein Mcl-1; test: Induction of MCL1 long isoform degradation in CRBN-/- human OPM2 cells assessed as protein abundance at 250 nM after 48 hrs by immunoblot analysis relative to control; type: cell-based; outline: as §1
[27] = molecular target: T1, Induced myeloid leukemia cell differentiation protein Mcl-1; test: Induction of MCL1 long isoform degradation in CRBN-/- human OPM2 cells assessed as protein abundance at 500 nM after 48 hrs by immunoblot analysis relative to control; type: cell-based; outline: as §1

## Cc1nn(C)c(COc2ccc(N3CCN(S(=O)(=O)N(C)C)CC3)cc2)c1-c1cccc2c(CCCOc3cccc4ccccc34)c(C(=O)O)n(CCN3CCN(C(=O)COc4cccc5c4C(=O)N(C4CCC(=O)NC4=O)C5=O)CC3)c12 (configuration not stated)
[1]
  Activity: 100%
[2]
  Activity: Active
[3]
  Activity: 100%
[4]
  Activity: 31%
[5]
  half-life: 20.6 min
[6]
  Activity: 25%
[7]
  Activity: 110%
OPM-2 [8]
  Activity: 197%
[9]
  Activity: 50%
[10]
  Activity: 63%
[11]
  Activity: 16%
OPM-2 [12]
  Activity: 85%
[13]
  Activity: 24%
[14]
  Activity: 78%
[15]
  Activity: 55%
[16]
  Activity: Active
[17]
  Activity: 64%
[18]
  Activity: 2%
[19]
  Activity: 22%
OPM-2 [20]
  Activity: 326%
[21]
  Activity: 47%
[22]
  Activity: 97%
[23]
  Activity: 49%
[24]
  Activity: 77%
[25]
  Activity: 58%
[26]
  Activity: 85%
[27]
  Activity: 100%
